For experiment [1], the system named is PC-3. Put plainly: Cytotoxicity against human PC3 cells assessed as reduction in cell viability incubated for 72 hrs by MTT assay. The format is functional, cell-based. As to conditions: PC-3, 72 h. Put shortly:
(§1)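 About 5 × 10³ cells/well, seeded overnight at 37 °C, 5% CO₂, in DMEM or RPMI-1640 with 10% FBS and antibiotics. DMSO-dissolved compounds diluted in medium, exposure 72 h.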
For orientation: Tetrazolium dyes change colour on reduction, which living cells bring about.

For experiment [2], the system named is HCT-116. The experiment in a line: Cytotoxicity against human HCT-116 cells assessed as reduction in cell viability incubated for 72 hrs by MTT assay. The format is functional, cell-based. Particulars: HCT-116, 72 h. Put shortly:
as §1

For experiment [3], the system named is T-24. Put plainly: Cytotoxicity against human T24 cells assessed as reduction in cell viability incubated for 72 hrs by MTT assay. Particulars: T-24, 72 h. The class given is functional, cell-based. Put shortly:
as §1

For experiment [4], the system named is HT-29. Put plainly: Cytotoxicity against human HT-29 cells assessed as reduction in cell viability incubated for 72 hrs by MTT assay. The format is functional, cell-based. Particulars: HT-29, 72 h.
The subject of experiment [5] is L02. Put plainly: Cytotoxicity against human L02 cells assessed as reduction in cell viability incubated for 72 hrs by MTT assay. The format is cell-based. Particulars: L02, 72 h. Put shortly: as §1
For experiment [6], the system named is MCF7. The experiment in a line: Cytotoxicity against human MCF7 cells assessed as reduction in cell viability incubated for 72 hrs by MTT assay. The format is functional, cell-based. Particulars: MCF7, 72 h. The gist of the method: as §1

In general, IC50 refers to the point on the concentration scale where inhibition reaches its midpoint. Turning to `COC(=O)CCCNC(=O)c1ccc2c(c1)nc(Nc1cccc(Cl)c1)c1ccncc12`, the IC50 in experiment [1] turned out to be 4.89 µM; in experiment [2], 5.91 µM; in experiment [3], 12.9 µM; in experiment [4], 20.6 µM; in experiment [5] it was 89.1 µM; in experiment [6], 19.8 µM.
`CS(=O)(=O)NC(=O)c1ccc2c(c1)nc(Nc1cccc(Cl)c1)c1ccncc12`: the IC50 amounted to 4.16 µM in experiment [1]; 13.2 µM in experiment [2]; 23.5 µM in experiment [3]; 17.8 µM in experiment [4]; 28.4 µM in experiment [5]; 12.2 µM in experiment [6].
On to `O=C(NCCCO)c1ccc2c(c1)nc(Nc1cccc(Cl)c1)c1ccncc12`, for which the IC50 in experiment [1] amounted to 8.94 µM; in experiment [2], 13.7 µM; in experiment [3], 18.8 µM; in experiment [4], 11.8 µM; in experiment [5] it was 74.2 µM; in experiment [6], 7.71 µM.
`NCCCNC(=O)c1ccc2c(c1)nc(Nc1cccc(Cl)c1)c1ccncc12`: the half-inhibitory concentration (IC50) came out at 14.1 µM in experiment [1]; 15.9 µM in experiment [2]; 37.3 µM in experiment [3]; 9.87 µM in experiment [4]; 85 µM in experiment [5]; 19.7 µM in experiment [6].
In the case of `C#CCNC(=O)c1ccc2c(c1)nc(Nc1cccc(Cl)c1)c1ccncc12`, the half-inhibitory concentration (IC50) in experiment [1] was determined as 7.6 µM; in experiment [2] it was 21.2 µM; in experiment [3] it was 18.5 µM; in experiment [4], 16.4 µM; in experiment [5] it was 28.4 µM; in experiment [6], 13.9 µM.
On to `O=C(OCCC(Cl)Cl)c1ccc2c(c1)nc(Nc1cccc(Cl)c1)c1ccncc12`, for which the 50% inhibitory concentration (IC50) is 13.5 µM in experiment [1]; 20.8 µM in experiment [2]; 20.6 µM in experiment [3]; 18.4 µM in experiment [4]; 22 µM in experiment [5]; 14.2 µM in experiment [6].
`O=C(O)CCNC(=O)c1ccc2c(c1)nc(Nc1cccc(Cl)c1)c1ccncc12`: the half-inhibitory concentration (IC50) turned out to be 16.2 µM in experiment [1]; 4.6 µM in experiment [2]; 24.4 µM in experiment [3]; 19.9 µM in experiment [4]; 72.8 µM in experiment [5]; 24.6 µM in experiment [6].
As to `O=C(OCCOCCOCCO)c1ccc2c(c1)nc(Nc1cccc(Cl)c1)c1ccncc12`, the IC50 was 19.2 µM in experiment [1]; 9.71 µM in experiment [2]; 14.1 µM in experiment [3]; 12.6 µM in experiment [4]; 30.7 µM in experiment [5]; 13.6 µM in experiment [6].
As for `CN(C)CCNC(=O)c1ccc2c(c1)nc(Nc1cccc(Cl)c1)c1ccncc12`, the IC50 in experiment [1] stood at 11.1 µM; in experiment [2], 12.8 µM; in experiment [3] it was 5.93 µM; in experiment [4], 5.08 µM; in experiment [5], 17.3 µM; in experiment [6], 6.01 µM.
`O=C(NCCN1CCCCC1)c1ccc2c(c1)nc(Nc1cccc(Cl)c1)c1ccncc12`: the IC50 was found to be 6.08 µM in experiment [1]; 8.6 µM in experiment [2]; 3.24 µM in experiment [3]; 13.8 µM in experiment [4]; 14.3 µM in experiment [5]; 3.74 µM in experiment [6].
On to `O=C(NCCN1CCCC1)c1ccc2c(c1)nc(Nc1cccc(Cl)c1)c1ccncc12`, for which the IC50 in experiment [1] came to 10.1 µM; in experiment [2], 8.79 µM; in experiment [3], 3.23 µM; in experiment [4], 7.94 µM; in experiment [5], 16 µM; in experiment [6], 8.6 µM.
On to `O=C(NO)c1ccc2c(c1)nc(Nc1cccc(Cl)c1)c1ccncc12`, for which the half-maximal inhibitory concentration (IC50) in experiment [1] is 15.1 µM; in experiment [2], 8.62 µM; in experiment [3] it was 3.89 µM; in experiment [4] it was 9.98 µM; in experiment [5], 21.4 µM; in experiment [6], 7.66 µM.
In the case of `O=C(NCC(F)F)c1ccc2c(c1)nc(Nc1cccc(Cl)c1)c1ccncc12`, the 50% inhibitory concentration (IC50) in experiment [1] was found to be 6.12 µM; in experiment [2], 16.5 µM; in experiment [3], 18.1 µM; in experiment [5] it was 18.4 µM; in experiment [6] it was 10.4 µM.

Source of the values: ChEMBL document CHEMBL4808178 (J Med Chem, 2021).
